From ChEMBL document CHEMBL1138476 (J Med Chem, 2009) come the findings set out here.

The IC50 is the concentration that gives 50% inhibition. As usually defined, the clearance is a measure of how efficiently the substance is removed, as volume per time. As a reminder, the solubility is the dissolved amount per volume that the medium holds. Read a low solubility as little dissolved substance.

Series [1] concerns Canis familiaris. Description: Effect on respiratory function in spontaneously breathing mongrel dog assessed as change in peak expiratory flow at 5 mg/kg after intravenous infusion for 60 mins (RVb= 0.4+/-6.7 %). The format is functional, Canis lupus familiaris.
Series [2] concerns Rattus norvegicus. Description: Toxicity in rat assessed as total distance traveled at 1 mg/kg, po after 1 hr by spontaneous locomotor test. The format is organism-based. The arrangement: dose 1 mg/kg, route oral. The settings on record: in vivo. Put shortly:
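Spontaneous locomotor activity in rats dosed po in 0.25% Methocel 1 h pretest; doses up to 100 mg/kg. Compared with the vehicle (zero dose) group, mean ± SEM, N = rats.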

The test system of series [3] is Canis familiaris. The experiment in a line: Effect on respiratory function in spontaneously breathing mongrel dog assessed as change in airway resistance at 5 mg/kg after intravenous infusion for 6 mins (RVb= 3.9+/-4.7 %). Type of series: functional, Canis lupus familiaris.
Series [4] concerns the target T1, Corticotropin-releasing factor receptor 1 (Rattus norvegicus, UniProt P35353).
T1 sequence (P35353 whole entry): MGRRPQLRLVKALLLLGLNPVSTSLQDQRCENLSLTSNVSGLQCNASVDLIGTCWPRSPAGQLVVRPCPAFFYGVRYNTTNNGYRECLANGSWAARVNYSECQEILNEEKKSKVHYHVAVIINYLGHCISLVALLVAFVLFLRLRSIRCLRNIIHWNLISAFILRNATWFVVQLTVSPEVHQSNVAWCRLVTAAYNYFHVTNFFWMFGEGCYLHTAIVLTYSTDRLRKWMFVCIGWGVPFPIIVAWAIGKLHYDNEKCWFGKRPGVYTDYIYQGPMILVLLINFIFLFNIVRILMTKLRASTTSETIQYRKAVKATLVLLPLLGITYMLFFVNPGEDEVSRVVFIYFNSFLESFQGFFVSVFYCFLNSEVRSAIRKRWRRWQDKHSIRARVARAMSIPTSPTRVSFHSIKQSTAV
Description: Antagonist activity at CRF1 receptor in rat pituitary cells assessed as inhibition of CRF-mediated ACTH production. Type of series: functional, cell-based, Pituitary gland cell.

The subject of series [5] is Canis familiaris. The experiment in a line: Effect on respiratory function in spontaneously breathing mongrel dog assessed as change in heart rate at 5 mg/kg after intravenous infusion for 6 mins (RVb= -0.4+/-0.7 %). The format is functional, Canis lupus familiaris.
The nature of series [6]: Clearance in chimpanzee at 0.5 mg/kg, iv. Type of series: ADME, organism-based, Pan troglodytes. The arrangement: dose 0.5 mg/kg, route intravenous. Particulars: in vivo. The gist of the method:
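Chimpanzee PK. Oral: 1 mg/kg in two alert animals, given as a 1 mg/mL suspension in 50–50 (v/v) 0.5% methylcellulose/Tang orange juice with 1% Tween-80. IV: 0.5 mg/kg in one animal in 10% DMAC, 70% propylene glycol and deionized water, infused over 10 min (0.2 mL/kg). EDTA blood was taken predose and at 2–96 h; iv sampling added 6, 15 and 30 min.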

The subject of series [7] is Canis familiaris. Description: Cardiovascular activity in dog assessed as increase in mean […] pressure at 3 mg to 5 mg/kg, iv by dose escalation study. Type of series: functional, Canis lupus familiaris. The gist of the method: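 Anesthetized mongrel dogs on sodium pentobarbital, mechanically ventilated, with left ventricular and arterial pressure transducers and ECG. Four dogs received 6 min iv infusions at escalating 0.3, 1, 3 and 5 mg/kg, 30 min apart; four control dogs received vehicle on the same schedule. Mean arterial pressure and dP/dt were recorded; plasma was sampled after each infusion.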

Series [8] has as its system Canis familiaris. Description: Effect on respiratory function in spontaneously breathing mongrel dog assessed as change in minute volume at 5 mg/kg after intravenous infusion for 60 mins (RVb= -13.4+/-10.7 %). The format is functional, Canis lupus familiaris.
Series [9] addresses T1, Corticotropin-releasing factor receptor 1. Description: Displacement of [125I]Tyro-rat/human CRF from CRF1 receptor in rat cortical membrane by gamma counting. The format is cell membranes. The gist of the method:
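Binding to CRF receptors in rat cortical homogenate.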
Background: Displacement assays read how much labelled ligand stays bound in the presence of the test substance.

For series [10], the system named is Rattus norvegicus. The experiment in a line: Toxicity in rat assessed as total distance traveled at 100 mg/kg, po after 1 hr by spontaneous locomotor test. The format is organism-based. The arrangement: dose 100 mg/kg, route oral. The settings on record: in vivo. The gist of the method: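 Rat spontaneous locomotor activity test with oral dosing in 0.25% Methocel 1 h before testing, at doses up to 100 mg/kg. Values are mean ± SEM, with N rats per group, compared with the vehicle (zero-dose) group.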

Series [11] has as its system Canis familiaris. Description: Effect on respiratory function in spontaneously breathing mongrel dog assessed as change in peak expiratory flow at 5 mg/kg after intravenous infusion for 15 mins (RVb= -8.4+/-6.6 %). The format is functional, Canis lupus familiaris.
The subject of series [12] is Canis familiaris. The experiment in a line: Effect on respiratory function in spontaneously breathing mongrel dog assessed as change in mean arterial pressure at 5 mg/kg after intravenous infusion for 60 mins (RVb= 5.1+/-3.5 %). Type of series: functional, Canis lupus familiaris, Artery.
Series [13] is described as follows: Plasma concentration in rat at 30 mg/kg, po after 1 hr. Type of series: ADME, organism-based. The arrangement: dose 30 mg/kg, route oral. The gist of the method: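 Rats (n = 9, renal function study) given 30 mg/kg po; plasma levels measured in a separate cohort dosed the same way, sampled at 1 and 5 h after dosing.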
Series [14] relates to Canis familiaris. Description: Cardiovascular activity in mechanically ventilated mongrel dog at assessed as increase in contractility at 3 mg/kg to 5 mg/kg, iv by dose escalation study.
A short description of series [15]: Aqueous solubility at pH 7.4. Type of series: physicochemical. The settings on record: aqueous medium. The gist of the method:
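Solubility measured in water at pH 7.4.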

Series [16] deals with Rattus norvegicus. Description: Effect on acute renal function in rat assessed as change in urine volume per 100 gm body weight at 30 mg/kg, po (RVb= 1.7+/-0.2 ml/100g). Type of series: functional.
In series [17] the test system is Canis familiaris. Description: Effect on respiratory function in spontaneously breathing mongrel dog assessed as change in heart rate at 5 mg/kg after intravenous infusion for 15 mins (RVb= -2.3+/-1.7 %). The format is functional, Canis lupus familiaris.
Series [18] is described as follows: Plasma concentration in spontaneously breathing dog at 5 mg/kg, iv after 30 mins. The format is ADME, organism-based, Canis lupus familiaris. The arrangement: dose 5 mg/kg, route intravenous. Put shortly: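 Spontaneously breathing, barbiturate-anesthetized mongrel dogs (n = 4) infused iv at 5.0 mg/kg over 6 min. Total pooled plasma concentrations taken at 6, 15, 30 and 60 min.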

The subject of series [19] is Canis familiaris. The experiment in a line: Effect on respiratory function in spontaneously breathing mongrel dog assessed as change in peak expiratory flow at 5 mg/kg after intravenous infusion for 30 mins (RVb= -3.3+/-6.4 %). The format is functional, Canis lupus familiaris.
In another series the target is T2, Substance-K receptor (Homo sapiens, UniProt P21452).
T2 sequence (P21452 whole entry): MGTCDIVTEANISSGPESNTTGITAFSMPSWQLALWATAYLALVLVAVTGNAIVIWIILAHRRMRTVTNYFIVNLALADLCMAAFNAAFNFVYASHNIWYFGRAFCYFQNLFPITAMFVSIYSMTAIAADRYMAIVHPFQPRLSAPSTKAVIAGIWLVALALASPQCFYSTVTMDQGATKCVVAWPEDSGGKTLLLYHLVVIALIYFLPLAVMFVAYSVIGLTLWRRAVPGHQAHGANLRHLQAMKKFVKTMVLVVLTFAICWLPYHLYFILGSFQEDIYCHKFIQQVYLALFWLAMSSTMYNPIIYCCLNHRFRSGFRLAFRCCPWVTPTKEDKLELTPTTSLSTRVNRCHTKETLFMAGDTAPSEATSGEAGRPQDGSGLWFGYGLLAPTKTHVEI
The experiment in a line: Binding affinity to human neurokinin 2 receptor. Put shortly: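 Human neurokinin 2 receptor binding, contracted out as part of a broad screen.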

In series [20] the test system is Rattus norvegicus. The experiment in a line: Ex vivo receptor occupancy of CRF receptor in rat brain at 0.3 mg/kg, po by [125I]sauvagine binding and autoradiography relative to control. Type of series: functional. The gist of the method: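 Rats were given 0.3, 1, 3, 10 or 30 mg/kg po in 0.25% Methocel 60 min before sacrifice. Brains were removed, sectioned and frozen at −80 °C. Ex vivo CRF receptor binding gave occupancy relative to vehicle-treated rats, reported as mean ± SEM.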

Structures are written as SMILES. Values after ≈ are worked out from the molar mass of the structure shown.

As for `CC[C@@H](C)Nc1nc(C)nc2c(-c3ccc(OC)nc3C)c(C)nn12` [PEXACERFONT], the Activity in the series on Canis familiaris [1] is 7.5%; in the series on Rattus norvegicus [2], 4106 cm; with Canis familiaris [3], 15.3%; in the series on Canis familiaris [5], -0.3%; with Canis familiaris [7], 10 mmHg; with Canis familiaris [8] it was -6%. Also, the Activity with Rattus norvegicus [10] is 4041 cm; in the series on Canis familiaris [11], -0.1%; in the series on Canis familiaris [12], 4%; in the series with Canis familiaris [14], 200 mmHg/s; in the series on Rattus norvegicus [16], 3 mL/100 g; in the series on Canis familiaris [17], -2.9%. The Activity is given as -10.7% in the series on Canis familiaris [19] and 37% in the series on Rattus norvegicus [20]. In addition, the concentration for half-maximal inhibition (IC50) in series [4] came out at 129 nM; in series [9] it was 6.1 nM; on Substance-K receptor, 4900 nM. The clearance in series [6] was 2 mL/min/kg. For the same compound, the concentration at 1 h in series [13] came to 3990 nM. The solubility in [15] is 16 µg/mL (≈ 47 µM). This compound came in with a concentration at 0.5 h in series [18] of 412 nM.
